Assay results taken from ChEMBL document CHEMBL1151735, “Further studies with the 2-amino-1,3-thiazol-4(5H)-one class of 11beta-hydroxysteroid dehydrogenase type 1 inhibitors: reducing pregnane X receptor activity and exploring activity in a monkey pharmacodynamic model” (J Med Chem, 2008).

How the values were obtained:
[1] = biological target: T1, 11-beta-hydroxysteroid dehydrogenase 1 (Homo sapiens, UniProt P28845); assay: Inhibition of human 11beta-HSD1 expressed in CHO cells assessed as conversion of cortisone to cortisol by ELISA; format: cell-based
[2] = biological target: T2, 11-beta-hydroxysteroid dehydrogenase type 2 (Homo sapiens, UniProt P80365); assay: Inhibition of human 11beta-HSD2 expressed in CHO cells using [3H]cortisol by scintillation proximity assay; format: cell-based
T2 sequence (P80365 whole entry): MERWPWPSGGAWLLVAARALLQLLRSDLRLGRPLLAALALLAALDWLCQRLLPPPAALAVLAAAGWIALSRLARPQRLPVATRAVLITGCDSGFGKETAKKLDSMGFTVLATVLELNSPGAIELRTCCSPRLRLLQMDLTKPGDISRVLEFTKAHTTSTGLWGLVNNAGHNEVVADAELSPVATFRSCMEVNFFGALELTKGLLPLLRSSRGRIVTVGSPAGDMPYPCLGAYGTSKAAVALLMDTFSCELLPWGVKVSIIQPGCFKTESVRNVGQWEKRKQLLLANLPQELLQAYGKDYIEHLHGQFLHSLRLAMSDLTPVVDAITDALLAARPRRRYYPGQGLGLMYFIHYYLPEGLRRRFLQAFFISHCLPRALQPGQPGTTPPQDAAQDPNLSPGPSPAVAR
Summary of the method: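 Human 11β-HSD2 from CHO cells with [3H]cortisol 3 nM and NAD+ 300 µM, in 0.1 M sodium phosphate pH 7.6. 1 h at room temperature, then stopped with 18β-glycyrrhetinic acid. Anticortisol antibody and antimouse SPA beads added for 30 min; radiometric read-out.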

[3] = biological target: T1, 11-beta-hydroxysteroid dehydrogenase 1; assay: Inhibition of human recombinant 11beta-HSD1 expressed in Escherichia coli using [3H]cortisone by scintillation proximity assay
[4] = biological target: T3, Nuclear receptor subfamily 1 group I member 2 (Homo sapiens, UniProt O75469); assay: Transactivation of human PXR transfected in HEK cells at 20 uM by luciferase reporter gene assay relative to 12.5 uM rifampin; format: cell-based; conditions: hek293, 20 µM
T3 sequence (O75469 whole entry): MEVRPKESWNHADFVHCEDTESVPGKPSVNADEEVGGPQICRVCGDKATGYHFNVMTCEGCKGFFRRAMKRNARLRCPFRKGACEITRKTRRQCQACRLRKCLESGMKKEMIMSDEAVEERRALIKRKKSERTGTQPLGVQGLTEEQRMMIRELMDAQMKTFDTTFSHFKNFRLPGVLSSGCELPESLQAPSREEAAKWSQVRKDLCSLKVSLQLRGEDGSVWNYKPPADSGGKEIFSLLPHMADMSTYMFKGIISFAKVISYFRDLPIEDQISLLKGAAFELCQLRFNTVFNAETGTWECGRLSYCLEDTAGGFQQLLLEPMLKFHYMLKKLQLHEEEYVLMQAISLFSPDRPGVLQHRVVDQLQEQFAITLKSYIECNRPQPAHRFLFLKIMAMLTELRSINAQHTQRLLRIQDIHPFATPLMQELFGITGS
Summary of the method: (§1)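 HEK cells transfected with human PXR fused to a firefly luciferase reporter. Luciferase activity is expressed as percent of the 12.5 µM rifampin response. Run in triplicate; SEM reported.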

Cytochrome P450 3A4 [5] = biological target: T4, Cytochrome P450 3A4 (Homo sapiens, UniProt P08684); assay: Induction of CYP3A4 activity in cryopreserved human hepatocytes from male DJV donars with no adverse medical history or substance or alcohol abuse at 20 uM relative to 20 uM rifampin
Hepatocyte [6] = assay: Induction of CYP3A4 in cryopreserved human hepatocytes from female NPV donars with history of tobacco and substance usage assessed as mRNA expression at 20 uM relative to 20 uM rifampin; format: functional
Hepatocyte [7] = assay: Induction of CYP3A4 in cryopreserved human hepatocytes from male DJV donars with no adverse medical history or substance or alcohol abuse assessed as mRNA expression at 20 uM relative to 20 uM rifampin; format: functional
Cytochrome P450 3A4 [8] = biological target: T4, Cytochrome P450 3A4; assay: Induction of CYP3A4 activity in cryopreserved human hepatocytes from female NPV donars with history of tobacco and substance usage at 20 uM relative to 20 uM rifampin
[9] = biological target: T5, PXR (nuclear receptor subfamily 1 group I member 2) (Homo sapiens, UniProt O75469); assay: Transactivation of human PXR transfected in HEK cells at 2 uM by luciferase reporter gene assay relative to 12.5 uM rifampin; format: cell-based; conditions: HEK293 cells transfected with human PXR, read-out: Activity; summary of the method: as §1
T5 sequence (O75469 whole entry): T3 sequence (O75469 whole entry)

T1 sequence (P28845 whole entry): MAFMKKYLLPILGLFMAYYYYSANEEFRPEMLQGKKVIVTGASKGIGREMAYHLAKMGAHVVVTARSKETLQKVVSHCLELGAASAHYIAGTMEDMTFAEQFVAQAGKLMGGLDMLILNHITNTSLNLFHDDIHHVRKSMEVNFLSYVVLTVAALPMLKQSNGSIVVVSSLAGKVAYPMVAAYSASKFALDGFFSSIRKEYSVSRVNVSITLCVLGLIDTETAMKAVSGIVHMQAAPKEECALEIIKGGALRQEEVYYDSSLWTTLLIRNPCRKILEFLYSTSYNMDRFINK
T4 sequence (P08684 whole entry): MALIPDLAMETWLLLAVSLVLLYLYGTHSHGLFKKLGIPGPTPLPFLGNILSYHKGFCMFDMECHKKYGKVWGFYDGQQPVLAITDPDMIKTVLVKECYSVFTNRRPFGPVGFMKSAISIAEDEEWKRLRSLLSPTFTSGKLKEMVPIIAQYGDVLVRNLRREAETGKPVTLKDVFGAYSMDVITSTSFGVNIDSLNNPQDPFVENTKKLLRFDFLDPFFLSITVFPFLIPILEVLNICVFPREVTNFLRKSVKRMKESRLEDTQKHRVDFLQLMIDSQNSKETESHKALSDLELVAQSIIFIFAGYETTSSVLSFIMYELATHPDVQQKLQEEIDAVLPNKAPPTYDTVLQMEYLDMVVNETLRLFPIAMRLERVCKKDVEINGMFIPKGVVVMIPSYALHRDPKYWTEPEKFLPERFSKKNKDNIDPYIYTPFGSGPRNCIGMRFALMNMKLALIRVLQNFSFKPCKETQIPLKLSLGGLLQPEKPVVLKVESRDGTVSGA

| Structure (SMILES) | IC50 [1] | IC50 [2] | Ki [3] | Activity [4] | also measured |
| --- | --- | --- | --- | --- | --- |
| C[C@H](NC1=NC(=O)C(C)(C(C)(C)O)S1)c1ccccc1C(F)(F)F (some centres not stated) | 43 nM | > 10000 nM | 25 nM | 43% | – |
| C[C@H](NC1=NC(=O)[C@@](C)(C(F)(F)F)S1)c1ccccc1F | – | – | – | 45% | Activity (Cytochrome P450 3A4 [5]): 64%; Activity (Hepatocyte [6]): 67%; Activity (Hepatocyte [7]): 110%; Activity (Cytochrome P450 3A4 [8]): 56% |
| C[C@H](NC1=NC(=O)C(C)(C(C)(C)O)S1)c1ccccc1 (some centres not stated) | – | – | – | 68% | – |
| C[C@H](NC1=NC(=O)C(C)(c2ccc(F)cc2)S1)c1ccc(F)cc1 (some centres not stated) | – | – | – | 65% | activity at 2 µM [9]: 64% |
| C[C@H](NC1=NC(=O)C(C)(C(C)(C)O)S1)c1ccc(F)cc1 (some centres not stated) | 51 nM | > 10000 nM | 65 nM | 10% | – |
| C[C@H](NC1=NC(=O)C(C)(C(C)(C)O)S1)c1ccccc1Cl (some centres not stated) | 18 nM | > 10000 nM | 26 nM | 63% | – |
| C[C@H](NC1=NC(=O)C(C)(C2(O)CCCC2)S1)c1ccc(F)cc1 (some centres not stated) | 11 nM | > 10000 nM | 25 nM | 61% | – |
| C[C@H](NC1=NC(=O)C(C)(c2ccc(CO)cc2)S1)c1ccc(F)cc1 (some centres not stated) | – | – | – | 25% | activity at 2 µM [9]: 2.3% |
| O=C(Nc1cccc(C(=O)N2CCC[C@@H]3CCCC[C@H]32)c1)c1ccccc1 | 14 nM | – | – | – | – |
